Laboratory results: ChEMBL document CHEMBL2086251, “Arylazolyl(azinyl)thioacetanilides. Part 10: design, synthesis and biological evaluation of novel substituted imidazopyridinylthioacetanilides as potent HIV-1 inhibitors” (Bioorg Med Chem, 2012)

Legend:
[1] = test system: Human immunodeficiency virus 1; assay: Antiviral activity against HIV-1 3B infected human MT4 cells assessed as inhibition in viral syncytium formation by MTT assay; assay type: functional, organism-based; settings: Human immunodeficiency virus 1, 3B
Summary of the method: (§1)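 MT-4 cells (6 × 10⁵ cells/mL) infected with HIV-1 IIIB or HIV-2 ROD stock at 100–300 CCID50, with serial fivefold compound dilutions in triplicate wells. After 5 days, viability was read by MTT reduction at 540 and 690 nm, using the median OD of three wells. EC50 is the concentration giving 50% inhibition of virus-induced syncytium formation.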

[2] = test system: Human immunodeficiency virus 2; assay: Antiviral activity against HIV-2 ROD infected human MT4 cells assessed as inhibition in viral syncytium formation by MTT assay; assay type: functional, organism-based; settings: Human immunodeficiency virus 2, ISOLATE ROD; summary of the method: as §1
[3] = Cytotoxicity against mock-infected human MT4 cells by MTT assay; assay type: cell-based
Summary of the method: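 Mock-infected MT-4 cells (6 × 10⁵ cells/mL) were run in parallel with the infected wells, with serial fivefold compound dilutions in triplicate. After 5 days, viability was read by MTT at 540 and 690 nm, using the median OD of three wells. CC50 is the concentration that reduces OD540 of mock-infected controls by 50%.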

[4] = Selectivity index, ratio of CC50 for human MT4 cells to EC50 for HIV-1 3B; assay type: toxicity, cell-based; settings: read-out: Ratio CC50/EC50
Summary of the method: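 SI is the ratio CC50/EC50, both taken from parallel 5-day MTT assays in MT-4 cells. CC50 comes from mock-infected cells and EC50 from HIV-1 IIIB-infected cells.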

[5] = test system: Human immunodeficiency virus 1; assay: Antiviral activity against HIV-1 RES056 harboring RT K103N/Y181C mutant gene infected human MT4 cells assessed as inhibition in viral syncytium formation by MTT assay; assay type: functional, organism-based; settings: Human immunodeficiency virus 1, RES056, MT4
Summary of the method: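 MT-4 cells infected with double-mutant RT (K103N/Y181C) HIV-1 RES056; compounds added as serial fivefold dilutions in triplicate wells with mock-infected parallels. Cells at 6 × 10⁵ cells/mL. Viability read by MTT after five days at 540 and 690 nm, median OD of three wells. EC50 is the concentration inhibiting virus-induced syncytium formation by 50%.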

[6] = target: Human immunodeficiency virus type 1 reverse transcriptase (Human immunodeficiency virus 1, UniProt Q72547); assay: Inhibition of recombinant HIV-1 RT assessed as inhibition of biotin-dUTP incorporation by colorimetric analysis
Summary of the method: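 Highly purified recombinant HIV-1 RT was used with a […] homopolymer template primer. Nucleotides were linked to a microtiter plate, and incorporated biotin-dUTP was detected colorimetrically. IC50 is the concentration inhibiting biotin-dUTP incorporation by 50%.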

Question: For `Cc1cc(C)c(-n2c(SCC(=O)Nc3ccccc3F)nc3cnccc32)c(C)c1`, which EC50 [1] is on record?
Answer: The EC50 was > 18 µM.

Question: And the EC50 [2]?
Answer: Its EC50 is > 18 µM.

Question: What about the CC50 [3] of the same compound?
Answer: Its CC50 is 18 µM.

Question: And the selectivity ratio [4]?
Answer: Its selectivity ratio is < 1.

Question: For `Cc1cc(C)c(-n2c(SCC(=O)Nc3ccccc3Br)nc3cnccc32)c(C)c1`, which EC50 [5] is on record?
Answer: The EC50 was > 22 µM.

Question: And the EC50 [1]?
Answer: Its EC50 is 5.2 µM.

Question: And the EC50 [2]?
Answer: Its EC50 is > 22 µM.

Question: What about the CC50 [3] of the same compound?
Answer: Its CC50 is 22 µM.

Question: What about the selectivity ratio [4] of the same compound?
Answer: Its selectivity ratio is 4.

Question: For `Cc1cc(C)c(-n2c(SCC(=O)Nc3ccc(C)cc3Br)nc3cnccc32)c(C)c1`, which EC50 [1] is on record?
Answer: The EC50 was > 5.9 µM.

Question: And the EC50 [2]?
Answer: Its EC50 is > 5.9 µM.

Question: What about the CC50 [3] of the same compound?
Answer: Its CC50 is 5.9 µM.

Question: What about the selectivity ratio [4] of the same compound?
Answer: The selectivity ratio was < 1.

Question: Which results are given for `Cc1cc(C)c(-n2c(SCC(=O)Nc3ccc(C)cc3[N+](=O)[O-])nc3cnccc32)c(C)c1`?
Answer: EC50 [5]: > 6.2 µM; EC50 [1]: ≥ 1.2 µM; EC50 [2]: > 6.2 µM; CC50 [3]: 6.2 µM; selectivity ratio [4]: ≤ 5

Question: With `Cc1cc(C)c(-n2c(SCC(=O)Nc3ccccc3[N+](=O)[O-])nc3cnccc32)c(C)c1` as the compound, how does the EC50 [5] read?
Answer: Its EC50 is > 9.9 µM.

Question: What about the EC50 [1] of the same compound?
Answer: The EC50 was 5.7 µM.

Question: And the EC50 [2]?
Answer: The EC50 was > 9.9 µM.

Question: And the CC50 [3]?
Answer: The CC50 was 9.9 µM.

Question: And the selectivity ratio [4]?
Answer: Its selectivity ratio is 2.

Question: Which results are given for `CC(=O)c1ccc(NC(=O)CSc2nc3cnccc3n2-c2c(C)cc(C)cc2C)c(Br)c1`?
Answer: EC50 [5]: > 61 µM; EC50 [1]: 0.99 µM; EC50 [2]: > 61 µM; CC50 [3]: 61 µM; selectivity ratio [4]: 61

Question: Which EC50 [5] does the source give for `Cc1cc(C)c(-n2c(SCC(=O)Nc3ccc(Cl)cc3Cl)nc3cnccc32)c(C)c1` here?
Answer: Its EC50 is > 140 µM.

Question: What about the EC50 [1] of the same compound?
Answer: The EC50 was ≥ 1.1 µM.

Question: And the EC50 [2]?
Answer: Its EC50 is > 140 µM.

Question: What about the CC50 [3] of the same compound?
Answer: The CC50 was 140 µM.

Question: And the selectivity ratio [4]?
Answer: The selectivity ratio was ≤ 127.

Question: Which EC50 [1] does the source give for `Cc1cc(C)c(-n2c(SCC(=O)Nc3ccccc3C)nc3cnccc32)c(C)c1` here?
Answer: Its EC50 is > 22 µM.

Question: And the EC50 [2]?
Answer: Its EC50 is > 22 µM.

Question: What about the CC50 [3] of the same compound?
Answer: Its CC50 is 22 µM.

Question: What about the selectivity ratio [4] of the same compound?
Answer: Its selectivity ratio is < 1.

Question: What does the source list for `COC(=O)c1ccc(NC(=O)CSc2nc3cnccc3n2-c2c(C)cc(C)cc2C)c(Br)c1`?
Answer: EC50 [5]: > 27 µM; EC50 [1]: ≥ 2.5 µM; EC50 [2]: > 27 µM; CC50 [3]: 27 µM; selectivity ratio [4]: ≤ 11

Question: Which EC50 [5] does the source give for `CCOC(=O)c1ccc(NC(=O)CSc2nc3cnccc3n2-c2c(C)cc(C)cc2C)c(Br)c1` here?
Answer: Its EC50 is > 22 µM.

Question: What about the EC50 [1] of the same compound?
Answer: Its EC50 is 4.7 µM.

Question: And the EC50 [2]?
Answer: Its EC50 is > 22 µM.

Question: What about the CC50 [3] of the same compound?
Answer: Its CC50 is 22 µM.

Question: And the selectivity ratio [4]?
Answer: The selectivity ratio was 5.

Question: For `Cc1cc(C)c(-n2c(SCC(=O)Nc3ccc([N+](=O)[O-])cc3Cl)nc3cnccc32)c(C)c1`, which EC50 [5] is on record?
Answer: The EC50 was > 29 µM.

Question: What about the EC50 [1] of the same compound?
Answer: Its EC50 is 1.4 µM.

Question: And the EC50 [2]?
Answer: Its EC50 is > 29 µM.

Question: What about the CC50 [3] of the same compound?
Answer: The CC50 was 29 µM.

Question: What about the selectivity ratio [4] of the same compound?
Answer: Its selectivity ratio is 20.

Question: Which EC50 [1] does the source give for `Cc1cc(C)c(-n2c(SCC(=O)Nc3ncc(C)cc3Br)nc3cnccc32)c(C)c1` here?
Answer: The EC50 was > 61 µM.

Question: What about the EC50 [2] of the same compound?
Answer: The EC50 was > 61 µM.

Question: And the CC50 [3]?
Answer: Its CC50 is 61 µM.

Question: And the selectivity ratio [4]?
Answer: Its selectivity ratio is < 1.

Question: For `Cc1cc(C)c(-n2c(SCC(=O)Nc3ccc(S(N)(=O)=O)cc3Br)nc3cnccc32)c(C)c1`, which EC50 [5] is on record?
Answer: Its EC50 is > 9.7 µM.

Question: And the EC50 [1]?
Answer: Its EC50 is 0.21 µM.

Question: And the EC50 [2]?
Answer: Its EC50 is > 9.7 µM.

Question: What about the CC50 [3] of the same compound?
Answer: The CC50 was 9.7 µM.

Question: What about the IC50 [6] of the same compound?
Answer: Its IC50 is 4.4 µM.

Question: And the selectivity ratio [4]?
Answer: Its selectivity ratio is 46.

Question: Which results are given for `O=C(CSc1snnc1-c1ccc(Br)cc1Br)Nc1cccnc1Cl`?
Answer: EC50 [1]: 0.0364 µM; selectivity ratio [4]: > 6460

Question: With `CC(C)Nc1cccnc1N1CCN(C(=O)c2cc3cc(NS(C)(=O)=O)ccc3[nH]2)CC1` [DELAVIRDINE] as the compound, how does the EC50 [5] read?
Answer: Its EC50 is > 36.2 µM.

Question: What about the CC50 [3] of the same compound?
Answer: Its CC50 is > 36 µM.

Question: What about the selectivity ratio [4] of the same compound?
Answer: The selectivity ratio was > 1030.

Question: Which CC50 [3] does the source give for `O=C1Nc2ccc(Cl)cc2[C@@](C#CC2CC2)(C(F)(F)F)O1` [EFAVIRENZ] here?
Answer: The CC50 was > 6.3 µM.

Question: What about the selectivity ratio [4] of the same compound?
Answer: Its selectivity ratio is > 964.

Question: For `Cc1ccnc2c1NC(=O)c1cccnc1N2C1CC1` [NEVIRAPINE], which EC50 [5] is on record?
Answer: The EC50 was > 15 µM.

Question: What about the CC50 [3] of the same compound?
Answer: Its CC50 is > 15 µM.

Question: And the selectivity ratio [4]?
Answer: Its selectivity ratio is > 75.

Question: Which results are given for `Nc1ccn([C@H]2CC[C@@H](CO)O2)c(=O)n1` [ZALCITABINE]?
Answer: EC50 [2]: 1.7 µM; CC50 [3]: > 95 µM; selectivity ratio [4]: > 68

Question: With `Cc1cn([C@H]2C[C@H](N=[N+]=[N-])[C@@H](CO)O2)c(=O)[nH]c1=O` [ZIDOVUDINE] as the compound, how does the EC50 [5] read?
Answer: Its EC50 is 0.01 µM.

Question: What about the EC50 [1] of the same compound?
Answer: Its EC50 is 6 µM.

Question: And the CC50 [3]?
Answer: Its CC50 is ≥ 50 µM.

Question: What about the selectivity ratio [4] of the same compound?
Answer: Its selectivity ratio is ≥ 8300.
